{"source": "ChEMBL document CHEMBL1141444", "about": "“Sorbifolivaltrates A-D, diene valepotriates from Valeriana sorbifolia(1)” (J Nat Prod, 2007)", "experiment": "Cytotoxicity against human PC3M cells by MTT assay", "assay_type": "functional, cell-based", "conditions": "PC-3M", "procedure,_shortened": "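Human metastatic prostate PC-3M cells seeded at 2000/well, recovered overnight; serial drug dilutions in medium added in quadruplicate, DMSO as negative and doxorubicin as positive control. Incubated about 40 h at 37 °C, 5% CO2, then MTT 0.4 mg/mL for 4 h; medium removed, DMSO added, absorbance read at 650 nm. Percent inhibition plotted to derive IC50.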", "data": [{"smiles": "CC(=O)OCC1=CO[C@@H](OC(=O)CC(C)C)[C@H]2C1=C[C@H](OC(=O)CC(C)C)[C@]21CO1", "note": "[VALTRATE]", "values": [{"measurement": "IC50", "value": 1.7, "unit": "µM"}]}, {"smiles": "CCC(C)CC(=O)O[C@H]1C=C2C(COC(C)=O)=CO[C@@H](OC(=O)C=C(C)C)[C@@H]2[C@@]12CO2", "note": "(stereo not given in full)", "values": [{"measurement": "IC50", "value": 12.2, "unit": "µM"}]}, {"smiles": "CC(=O)OCC1=CO[C@@H](OC(=O)C=C(C)C)[C@H]2C1=C[C@H](OC(=O)CC(C)C)[C@]2(O)COC(=O)CC(C)C", "values": [{"measurement": "IC50", "value": 8.9, "unit": "µM"}]}, {"smiles": "CC(=O)O[C@H]1C=C2C(COC(=O)CC(C)C)=CO[C@@H](OC(=O)CC(C)C)[C@@H]2[C@@]12CO2", "values": [{"measurement": "IC50", "value": 3.1, "unit": "µM"}]}, {"smiles": "CC(C)CC(=O)OCC1=CO[C@@H](OC(=O)CC(C)(C)O)[C@H]2C1=C[C@H](OC(=O)CC(C)C)[C@]2(O)COC(=O)CC(C)C", "values": [{"measurement": "IC50", "value": 8.9, "unit": "µM"}]}, {"smiles": "CCC(C)CC(=O)O[C@H]1C=C2C(COC(C)=O)=CO[C@@H](OC(=O)C=C(C)C)[C@@H]2[C@@]1(O)COC(=O)CC(C)C", "note": "(stereo not given in full)", "values": [{"measurement": "IC50", "value": 7.3, "unit": "µM"}]}, {"smiles": "CC(C)=CC(=O)O[C@@H]1OC=C(COC(=O)CC(C)C)C2=C[C@H](OC(=O)CC(C)C)[C@]3(CO3)[C@H]21", "values": [{"measurement": "IC50", "value": 2.6, "unit": "µM"}]}, {"smiles": "CC(=O)OCC1=CO[C@@H](OC(=O)C=C(C)C)[C@H]2C1=C[C@H](OC(=O)CC(C)C)[C@]21CO1", "values": [{"measurement": "IC50", "value": 20, "unit": "µM"}]}, {"smiles": "COc1cccc2c1C(=O)c1c(O)c3c(c(O)c1C2=O)C[C@@](O)(C(=O)CO)C[C@@H]3O[C@H]1C[C@H](N)[C@H](O)[C@H](C)O1", "note": "[DOXORUBICIN]", "values": [{"measurement": "IC50", "value": 1.26, "unit": "µM"}]}, {"smiles": "CC(=O)OCC1=CO[C@@H](OC(=O)CC(C)(C)O)[C@H]2C1=C[C@H](OC(=O)CC(C)C)[C@]2(O)COC(=O)CC(C)C", "values": [{"measurement": "IC50", "value": 11.1, "unit": "µM"}]}]}
